Measured values pooled from the literature.
DCLK3: Serine/threonine-protein kinase DCLK3 (DCLK3, Homo sapiens, UniProt Q9C098)
TSSK1B: Testis-specific serine/threonine-protein kinase 1 (TSSK1B, Homo sapiens, UniProt Q9BXA7)
mraY: mraY (Staphylococcus aureus, UniProt Q2FZ93)

SMILES | target | assay | system | setting | endpoint | result
Cc1cc(S(=O)(=O)N[C@H]2CC[C@H](CN3CCN(c4ccc(C5CCC(=O)NC5=O)cc4F)CC3)CC2)ccc1Nc1ncc(C(F)(F)F)c(N2CCC[C@](C)(O)C2)n1 (stereo partly shown) | DCLK3 | binding, competition with immobilised ligand | – | 1 µM | remaining binding | 28%
CCCCC(=O)Nc1ccc(-c2ccc3ncn(CCC)c(=O)c3c2)cn1 | Serine/threonine-protein kinase SIK1 (SIK1, Homo sapiens, UniProt P57059) | binding, competition with immobilised ligand | – | 0.5 µM | remaining binding | 79%
COc1ccc2oc(-c3ccc4nc(N)oc4c3)c/c(=N\c3ccccc3NC(=O)CCN)c2c1 | TSSK1B | binding | – | 1 µM | remaining binding | 100%
C[C@]1(O)CCCN(c2nc(Nc3ccc(S(=O)(=O)N[C@H]4CC[C@H](CN5CCN(c6ccc(C7CCC(=O)NC7=O)cc6F)CC5)CC4)cc3Cl)ncc2C(F)(F)F)C1 (stereo partly shown) | Aurora kinase C (AURKC, Homo sapiens, UniProt Q9UQB9) | binding, competition with immobilised ligand | – | 1 µM | remaining binding | 99%
CCCCCCC#Cc1cncc(-c2nnc(SCc3ccc([N+](=O)[O-])o3)n2CCCN)c1 | mraY | cell-free assay, inhibitor | – | 250 µM | inhibition | 71%
C[C@]1(O)CCCN(c2nc(Nc3ccc(S(=O)(=O)N[C@H]4CC[C@H](CN5CCN(c6ccc(C7CCC(=O)NC7=O)cc6F)CC5)CC4)cc3F)ncc2C(F)(F)F)C1 (stereo partly shown) | DCLK3 | binding, competition with immobilised ligand | – | 1 µM | remaining binding | 43%
CCCCCCC#Cc1cncc(-c2nnc(SC[C@H]3O[C@@H](n4ccc(=O)[nH]c4=O)[C@H](O)[C@@H]3O)n2CCO)c1 | mraY | cell-free assay, inhibitor | – | 250 µM | inhibition | 22%
CCN1/C(=C/C(C)=O)Sc2ccc(F)cc21 | B1 bradykinin receptor (BDKRB1, Homo sapiens, UniProt P46663) | ligand displacement, radioligand | – | 10 µM | inhibition | 0%
Cc1cc(-c2ccnc3[nH]cc(F)c23)cc(F)c1[C@@]1(O)[C@H](C)CN(C(=O)CN)C[C@@H]1C | Rho-associated protein kinase 1 (ROCK1, Homo sapiens, UniProt Q13464) | enzyme activity, inhibitor | – | 0.1 µM | remaining activity | 13.5%
CNS(=O)(=O)c1ccc(Nc2ncc(C(F)(F)F)c(N3CCC[C@](C)(O)C3)n2)c(C)c1 | DCLK3 | binding, competition with immobilised ligand | – | 1 µM | remaining binding | 41%
CCCCCCC#Cc1cncc(-c2nnc(SCc3cc([N+](=O)[O-])cc([N+](=O)[O-])c3)n2CCOC2OC(CN)C(O)C2O)c1 (stereo not shown) | mraY | cell-free assay, inhibitor | – | 250 µM | inhibition | > 80%
Cc1n[nH]c2ccc3nc(-c4ccc(C(=O)NCCN(C)C)cc4F)c4c(c3c12)CCCC4 | Receptor-type tyrosine-protein kinase FLT3 (FLT3, Homo sapiens, UniProt P36888, ITD) | enzyme activity, inhibitor, radiometric | – | 0.5 µM | remaining activity | 13%
CSCC[C@H](NC(C)=O)C(=O)N[C@@H](CC(=O)O)C(=O)N[C@@H](Cc1ccccc1)C(N)=O | Gastrin/cholecystokinin type B receptor (CCKBR, Homo sapiens, UniProt P32239) | β-arrestin recruitment, agonist | HTLA | – | Emax | 38.1%
C1=C/COCc2cc(ccc2OCCN2CCCC2)Nc2nccc(n2)-c2cccc(c2)COC/1 | Activin receptor type-2B (ACVR2B, Homo sapiens, UniProt Q13705) | binding | – | 0.1 µM | remaining binding | 63%
N#Cc1ccc(NC(=O)Nc2ccccc2)cc1 | TSSK1B | cell-free assay, competition with immobilised ligand | – | 25 µM | remaining binding | 83%
NC/C(=C\F)COc1cccc(Cn2c(=S)[nH]c(=O)c3[nH]cnc32)c1 | Melatonin receptor type 1A (MTNR1A, Homo sapiens, UniProt P48039) | ligand displacement, radioligand | – | 10 µM | inhibition | < 50%
